Most compounds without a hit are left out; they make up all but 3.8% or so of the library.
CHO parental Ca – counter-screen: ATP calcium response change in parental CHO cells. parental CHO-K1, ATP-induced calcium, Fluo-8 fluorescence. inhibition, % at 5.6 µM. 330,000 compounds, 0.63% hits. AID 463079;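 active means inhibition above that plate's mean sample inhibition plus 3 SD, cut at about 26% in these data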;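 further: 0% = ATP-challenged DMSO wells and 100% = DMSO wells without ATP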
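Test system: untransfected parental CHO cell line; also added: ATP stimulus; dosing: 5.6 µM, single dose; signal: calcium-sensitive Fluo-8 fluorescence; measure: percent inhibition of ATP-evoked calcium rise, normalized to controls; benchmarks: low control ATP plus DMSO, high control DMSO only; replication: one well per compound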
MPTP block – blocks calcium-induced mitochondrial swelling; isolated mouse mitochondria, Ca2+ swelling absorbance, 30 min; inhibition, % at 10 µM; 360,000 compounds, 1.4% hits;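 active means inhibition of 50% or more, scaled per plate between neutral and stimulator controls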;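 further: 0% = DMSO wells given calcium and 100% = 1 mM EGTA wells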
OX1R antag-1 – blocks the human orexin 1 receptor; O43613; CHO/OX1R cells, Fluo-8 calcium fluorescence, orexin A; inhibition, % at 5 µM; 330,000 compounds, 0.43% hits;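 active means inhibition above its plate's threshold, mean inhibition of all tested compounds on the plate plus 3 SD, cut at about 37% in these data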;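 further: 0% = orexin A challenge wells and 100% = SB-334867-A antagonist wells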
Target sequence (O43613 whole entry, looked up): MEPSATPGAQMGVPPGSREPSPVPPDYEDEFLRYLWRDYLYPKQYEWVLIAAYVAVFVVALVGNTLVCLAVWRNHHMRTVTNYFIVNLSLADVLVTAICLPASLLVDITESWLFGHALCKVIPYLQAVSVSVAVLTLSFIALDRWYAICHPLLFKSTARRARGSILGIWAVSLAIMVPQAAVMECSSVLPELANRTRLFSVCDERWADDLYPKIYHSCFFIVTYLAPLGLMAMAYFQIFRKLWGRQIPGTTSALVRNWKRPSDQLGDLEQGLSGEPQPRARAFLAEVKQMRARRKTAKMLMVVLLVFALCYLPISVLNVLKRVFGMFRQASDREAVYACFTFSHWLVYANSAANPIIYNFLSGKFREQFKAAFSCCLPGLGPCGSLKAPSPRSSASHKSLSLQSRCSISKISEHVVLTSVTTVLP
OX1R antag-2 – OX1R (human) antagonism. 330,000 compounds, 1.8% hits. O43613. OX1R-expressing cells, FRET antagonist read-out. inhibition, % at 6.6 µM. AID 485270; in the data active means inhibition mostly above about 38%, no sharp cut-off; inactive means mostly below about 40%;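 further: 0% = agonist challenge alone and 100% = reference antagonist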
GPR7 antagonist – antagonists of human GPR7 (neuropeptides B/W receptor 1). 290,000 compounds, 1.1% hits. GPR7-expressing cells, fluorescence antagonist assay. inhibition, % at 4.4 µM. AID 1861; in the data active means inhibition above about 16%, passing the limit was not always enough;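 further: cells stimulated with the agonist NPW; 0% = agonist with vehicle and 100% = vehicle without agonist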
Target sequence (P48145 whole entry, looked up): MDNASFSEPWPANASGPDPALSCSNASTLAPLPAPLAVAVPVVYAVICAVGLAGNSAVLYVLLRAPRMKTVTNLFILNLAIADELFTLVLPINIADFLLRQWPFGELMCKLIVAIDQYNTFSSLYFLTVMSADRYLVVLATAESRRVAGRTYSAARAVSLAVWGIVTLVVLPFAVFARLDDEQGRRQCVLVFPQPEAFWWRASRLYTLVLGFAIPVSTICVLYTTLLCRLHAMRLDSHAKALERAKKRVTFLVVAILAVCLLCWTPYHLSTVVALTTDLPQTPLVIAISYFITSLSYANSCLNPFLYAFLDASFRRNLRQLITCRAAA
GPR7 antag cf – human GPR7 antagonism, confirmation assay | 2,400 compounds, 52% hits | shares compounds with GPR7 antagonist | inhibition, % at 4.4 µM | GPR7-expressing cells, calcium fluorescence antagonist mode; in the data active means inhibition above about 24%;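 further: stimulated with the GPR7 agonist NPW; 0% = agonist plus vehicle and 100% = vehicle alone without agonist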
MCHR1 antag – counter-screen for GPR7 antagonists: antagonists of human MCHR1; inhibition, % at 4.4 µM; 2,400 compounds, 62% hits; MCHR1-expressing cells, fluorescence antagonist assay; AID 2148; shares compounds with GPR7 antagonist;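 further: 0% = vehicle with agonist and 100% = vehicle without agonist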
OX1R Ca confirm – OX1R (human) antagonism, confirmed | shares compounds with OX1R antag-1 | CHO/OX1R cells, orexin A calcium Fluo-8 fluorescence | inhibition, % at 5 µM | 1,100 compounds, 38% hits; in the data active means inhibition above about 29%;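 further: 0% = agonist challenge alone and 100% = reference antagonist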
CHO Ca counter – counter-screen: parental CHO calcium response change, triplicate; shares compounds with OX1R antag-1; parental CHO-K1, ATP-induced calcium, Fluo-8 fluorescence; inhibition, % at 5.6 µM; 1,100 compounds, 9.3% hits;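 active means inhibition above a per-plate limit, the mean inhibition of that plate's test compounds plus 3 SD, cut at about 25% in these data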;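 further: 0% = ATP challenge with DMSO and 100% = DMSO without ATP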
OX1R HTRF conf – OX1R (human) antagonism, HTRF confirmed; 1,800 compounds, 49% hits; AID 492964; shares compounds with OX1R antag-2; OX1R-expressing cells, HTRF antagonist assay; inhibition, % at 6.6 µM; in the data active means inhibition above about 55%;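 further: CHO cells expressing OX1R stimulated with orexin A at about EC80; 0% = agonist challenge alone and 100% = reference antagonist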
CHO-K1 HTRF – counter-screen for OX1R antagonists: effect in parental CHO-K1 cells | HTRF counterscreen | AID 493232 | 1,800 compounds, 48% hits | inhibition, % at 6.6 µM | shares compounds with OX1R antag-2; in the data active means inhibition above about 17%;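 further: 0% = agonist challenge with vehicle and 100% = vehicle alone without agonist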
Rh123 counter – Rhodamine 123 counter-screen of mitochondrial pore hits; shares compounds with MPTP block; isolated mitochondria, membrane potential, Rhodamine 123 fluorescence; inhibition, % at 10 µM; 5,000 compounds, 78% hits;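 further: 0% = DMSO vehicle and 100% = positive control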
MPTP swell DR – MPTP inhibition, dose response swelling confirmation | shares compounds with MPTP block | isolated mitochondria swelling, absorbance | AID 651561 | IC50, µM | 780 compounds, 58% hits; in the data active means IC50 below about 20 µM
MPTP cs DR – counter-screen for mitochondrial permeability transition pore inhibitors, dose response; shares compounds with MPTP block; isolated mitochondria counterscreen, fluorescence read-out; IC50, µM; 780 compounds, 49% hits; in the data active means IC50 below about 80 µM
An asterisk follows results filed as active; · = not tested or not shown. Unless noted, no stated cut-off is given here; in the data, active means inhibition above about 22%; inactive means the rest.

SMILES	CHO parental Ca	MPTP block	OX1R antag-1	OX1R antag-2	GPR7 antagonist	GPR7 antag cf	MCHR1 antag	Rh123 counter	others
O=C(Nc1ccccc1)Nc1cccc(C(F)(F)F)c1	10.3	96.5*	33.2	64.3	27.3*	40.5*	60.6*	97.5*	OX1R Ca confirm=-0.2;CHO Ca counter=20.8
N#C/C(=N\Nc1ccc(Cl)cc1)C(=N)N1CCCCCC1	10.6	1.3	24.4	17.3	6.5	·	·	·	OX1R Ca confirm=-3.1;CHO Ca counter=-1.6
CN(Cc1ccc(F)cc1)S(=O)(=O)c1ccc2[nH]c(=O)[nH]c2c1	·	1.1	·	·	·	·	·	·
CCSc1nsc(NC(=O)Nc2ccc(F)cc2F)n1	73.8*	71.8*	15.2	42.6*	53.9*	51.6*	55.3*	91.0*
COc1ccccc1N(CC(=O)NC1CCCC1)C(=O)c1oc(C(C)(C)C)cc1C	-23.6	-1.1	40.8*	52.3*	43.6*	37.3*	47.7*	·	OX1R Ca confirm=20.0;CHO Ca counter=3.5;OX1R HTRF conf=64.0*;CHO-K1 HTRF=0.8
CC(=O)c1c(C)[nH]c(C(=O)Nc2cccc(C#N)c2)c1C	4.2	2.8	-12.8	37.0	-1.7	·	·	·
O=S(=O)(NC1CC1)c1ccc(S(=O)(=O)N2CCCc3ccccc32)cc1	0.8	21.8	81.7*	37.4*	22.0*	29.7*	28.5*	·	OX1R Ca confirm=60.5*;CHO Ca counter=4.5;OX1R HTRF conf=61.8*;CHO-K1 HTRF=-1.2
CCOC(=O)C1=CCN(S(=O)(=O)c2ccccc2C)C1c1cccc(C)c1 (configuration not stated)	·	0.0	·	·	·	·	·	·
O=C(Nc1ccc(-n2ccc(C(F)(F)F)n2)cc1)Nc1cccc(Cl)c1	22.3	75.4*	57.0*	30.6	21.1*	41.6*	71.4*	65.4*
C=C(C)COc1ccc(C2NC(=O)c3ccccc3O2)cc1OCC (configuration not stated)	·	5.4	·	·	-21.5	·	·	·
CCOc1ccc(NC(=O)Nc2nc(SCC)ns2)cc1	37.1*	96.8*	-5.3	40.8	24.7*	33.5*	65.5*	79.4*
COc1cc(NC(=O)COc2cc(O)c3c(c2)OC(C)(C)CC3=O)cc(OC)c1OC	82.4*	98.8*	29.7	70.9*	34.5*	50.8*	78.9*	98.3*
Cn1c(/C=C/c2ccccc2[N+](=O)[O-])nc2ccccc2c1=O	·	1.3	·	·	-19.8	·	·	·
COC(=O)c1ccc(NC(=O)Nc2cccc(F)c2)cc1	22.5	85.4*	-3.3	55.3	31.6*	53.7*	64.6*	86.8*
CCCCOc1ccc(Br)cc1/C(C)=N/NC1=NCCN1	7.2	66.6*	-25.5	11.6	24.1*	35.6*	60.2*	92.1*
COCCCNC(=O)/C=C1\Sc2ccccc2N(Cc2ccccc2F)C1=O	-18.5	0.9	3.7	85.6*	·	·	12.3	·	OX1R HTRF conf=76.6*;CHO-K1 HTRF=3.4
CCCn1c(=N)n(CC(O)COc2ccc(C)cc2)c2ccccc21 (configuration not stated)	-2.0	0.8	-22.7	3.7	8.0	·	·	·
Cc1cc(C)c(NS(=O)(=O)c2ccc(NC(=O)/C=C/C(=O)O)cc2)c(C)c1	-4.0	·	-3.1	5.6	-6.9	·	·	·
CC(=O)N1c2ccc(S(=O)(=O)N3CCCC(C(=O)N4CCCCC4)C3)cc2CC1C (configuration not stated)	-3.0	0.4	-11.4	7.4	-1.3	·	·	·
C#CCN1c2ccccc2Sc2cccnc21	-0.1	0.3	-6.6	26.3	-10.3	·	·	·
CCOC(=O)Cn1c(COc2ccccc2OC)[n+](C)c2ccccc21	-8.2	1.7	-17.6	6.1	·	·	·	·
O=C(Cc1ccc([N+](=O)[O-])cc1)Nc1cccc(C(F)(F)F)c1	28.0*	81.3*	-7.4	24.5	39.0*	29.9*	56.7*	81.6*
CCOC(=O)c1nn(-c2ccccc2C)c(=O)c(C#N)c1C	1.5	-0.5	-5.9	126.7*	29.3*	-12.0	2.6	·	OX1R HTRF conf=65.4*;CHO-K1 HTRF=43.0*
O=C(NCCCn1ccnc1)/C(=C/c1ccccc1)NC(=O)c1ccccc1	11.7	6.6	-1.7	14.5	4.2	·	·	·
O=C(Nc1ccc([N+](=O)[O-])cc1)Nc1ccc(OC(F)F)c(Cl)c1	100.2*	97.9*	84.2*	76.2*	22.6*	72.5*	74.8*	47.0*
SMILES	CHO parental Ca	MPTP block	OX1R antag-1	OX1R antag-2	GPR7 antagonist	GPR7 antag cf	MCHR1 antag	Rh123 counter	others
CC1=C(C(=O)N(C(C)C)C(C)C)CC(CC(=O)NCc2ccco2)C(=O)N1CCCN1CCCC1=O (configuration not stated)	·	-2.6	·	·	·	·	·	·
CCN(c1ccccc1)S(=O)(=O)c1cc(C(=O)Nc2cccc(Cl)c2)ccc1F	12.0	94.8*	-1.6	20.6	26.2*	9.5	51.0*	69.0*
CCn1c(O)c(N=NC(=O)CNC(=O)c2ccccc2F)c2ccccc21	-29.5	-1.1	-22.4	45.1	-10.0	·	·	·
O=[N+]([O-])c1ccc(NC(=S)NCCc2ccc(F)cc2)cc1	34.3*	99.5*	47.7*	64.5*	32.6*	74.8*	66.7*	80.9*
O=C(COc1ccc2c(c1)OCO2)Nc1ccccc1F	-9.7	-0.8	-3.1	8.3	-1.1	·	·	·
COc1cccc(COC(=O)C(Cc2ccccc2)NC(=O)c2ccco2)c1 (configuration not stated)	·	28.3	·	·	·	·	·	·
O=CN1CCN(C(C(=O)NC2CCCCC2)c2ccc(Cl)cc2)CC1 (configuration not stated)	-13.8	-1.1	-24.9	11.7	·	·	·	·
CC(=O)c1c(C)[nH]c(C(=O)Nc2cccc(C(F)(F)F)c2)c1C	37.4*	70.1*	44.8*	70.3*	33.1*	4.4	59.0*	86.4*
O=C(Nc1ccccc1F)Nc1ccccc1F	-13.0	1.3	-42.4	9.4	0.4	·	·	·
CN(C)C(=O)CCc1ccc2c3c([nH]c2c1)[C@]1(CCC2CCCC2)[C@@H](C(=O)N2CCOCC2)C[C@H](CC(=O)NC(C)(C)C)C(=O)N1CC3	-24.6	-0.9	-30.6	5.2	·	·	·	·

Source: PubChem BioAssay
